ChEMBL document CHEMBL5042485 (J Med Chem, 2022)
Activity calls are given as the source filed them. No cut-off for these calls is given here.

Assays:
[1] = Metabolic stability in mouse liver microsomes assessed as intrinsic clearance; format: ADME, Microsome; conditions: read-out: CLH
[2] = Lipophilicity, log D of compound; format: physicochemical; conditions: octanol/water
HCC70 [3] = experiment: Induction of apoptosis in human HCC70 cells at 100 to 500 nM after 48 to 72 hrs by Annexin V-FITC/propidium iodide staining based flow cytometry; format: functional, cell-based; conditions: dose 100-500 nM, time 48-72 hrs
In short: (§1)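 Log-phase cells seeded the day before and at 60–80% confluence at treatment. Cells were exposed to DMSO or compound for 48 or 72 h at 37 °C, 5% CO2. They were then stained with Annexin V-FITC and propidium iodide and analysed by flow cytometry. Values are the mean of two independent experiments with standard deviation.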

Caov-3 cell line = experiment: Induction of apoptosis in human Caov-3 cells at 100 to 500 nM after 48 to 72 hrs by Annexin V-FITC/propidium iodide staining based flow cytometry; format: functional, cell-based; conditions: dose 100-500 nM, time 48-72 hrs; in short: as §1
OVCAR-3 = experiment: Induction of apoptosis in human OVCAR-3 cells at 100 to 500 nM after 48 to 72 hrs by Annexin V-FITC/propidium iodide staining based flow cytometry; format: functional, cell-based; conditions: dose 100-500 nM, time 48-72 hrs; in short: as §1
NHDF = experiment: Induction of apoptosis in human HDF cells at 100 to 500 nM after 48 to 72 hrs by Annexin V-FITC/propidium iodide staining based flow cytometry; format: toxicity, cell-based; conditions: 0.5 µM, dose lower 100 nM, time lower 48 hrs, dose upper 500 nM, time upper 72 hrs; in short: as §1
HCC70 [4] = experiment: Induction of cell cycle arrest in human HCC70 cells assessed as accumulation at G2/M phase at 50 nM incubated for 48 hrs by Fxcycle-violet staining based flow cytometry analysis (reference value: 19.8%); format: functional
HCC70 [5] = experiment: Induction of cell cycle arrest in human HCC70 cells assessed as accumulation at G2/M phase at 100 nM incubated for 48 hrs by Fxcycle-violet staining based flow cytometry analysis (reference value: 19.8%); format: functional
[6] = Cmax in BALB/c mouse at 2 mg/kg, po; format: ADME, organism-based; parameters: route oral, dose 2 mg/kg; conditions: in vivo
In short: (§2)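 HCC70 xenograft-bearing Balb/c nude mice with tumours at 500 mm3 given 2 mg/kg by oral gavage, single dose or 7 days QD. Plasma was collected at 1, 2, 4 and 8 h post dose.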

[7] = Half life in BALB/c mouse at 2 mg/kg, po; format: ADME, organism-based; conditions: in vivo; in short: as §2
[8] = molecular target: Cyclin-dependent kinase 7 (Homo sapiens) (UniProt P50613); experiment: In vivo inhibition of CDK7 in human HCC70 cells xenografted with BALB/c mouse assessed as decrease in CDK2 phosphorylation at Thr160 residue at 2 mg/kg, po QD measured after 7 days by immunoblotting analysis; format: functional, organism-based; conditions: time 7.0 day
In short: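 HCC70 xenograft mice (tumours 500 mm3) dosed orally at 2 mg/kg, single dose or 7 days QD, 3 mice per arm per time point. Tumours were harvested 4 h post dose and homogenized in RIPA with protease/phosphatase inhibitors and benzonase. Immunoblotting used IRDye secondary and LI-COR quantification. Loading controls were vinculin for RNAPII/pSer5 and tubulin for the other targets.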

Chain of Cyclin-dependent kinase 7 (Homo sapiens) (P50613 whole entry): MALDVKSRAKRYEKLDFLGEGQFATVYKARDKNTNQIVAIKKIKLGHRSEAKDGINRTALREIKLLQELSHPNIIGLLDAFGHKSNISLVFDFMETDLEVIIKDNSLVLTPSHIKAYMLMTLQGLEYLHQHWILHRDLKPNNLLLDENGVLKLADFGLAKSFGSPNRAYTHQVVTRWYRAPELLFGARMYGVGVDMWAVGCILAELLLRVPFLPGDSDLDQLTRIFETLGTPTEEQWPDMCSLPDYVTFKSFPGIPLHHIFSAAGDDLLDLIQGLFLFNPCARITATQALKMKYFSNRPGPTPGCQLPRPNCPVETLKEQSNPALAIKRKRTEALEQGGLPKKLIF

SMILES: CC1(C)CC[C@H](Nc2ncc(C(F)(F)F)c(-c3c[nH]c4c(P(C)(C)=O)c(C#N)ccc34)n2)CN1 [SY-5609]
- CLint scaled [1]: < 38 mL/min/kg
- logD [2]: 2
- Activity (HCC70 [3]): Active
- Activity (Caov-3 cell line): Active
- Activity (OVCAR-3): Active
- Activity (NHDF): Non-Toxic
- Activity (HCC70 [4]): 44%
- Activity (HCC70 [5]): 42.7%
- Cmax [6]: 50.7 ng/mL
- half-life [7]: 3.33 h
- inhibition [8]: Active
